Data set [1] deals with Escherichia coli. The data set can be described thus: Antibacterial activity against Escherichia coli EMBLC-1 by microplate assay. It is filed as functional.
For data set [2], the system named is Staphylococcus aureus. In words: Antibacterial activity against Staphylococcus aureus EMBLC-2 by microplate assay. The format is functional.
In data set [3] the test system is Aeromonas hydrophila. The data set can be described thus: Antibacterial activity against Aeromonas hydrophila QDIO-1 by microplate assay. The format is functional.
Data set [4] has as its system Edwardsiella tarda. In words: Antibacterial activity against Edwardsiella tarda QDIO-2 by microplate assay. It is filed as functional.
Data set [5] relates to Micrococcus luteus. In words: Antibacterial activity against Micrococcus luteus QDIO-3 by microplate assay. It is filed as functional.
Data set [6] deals with Pseudomonas aeruginosa. The data set can be described thus: Antibacterial activity against Pseudomonas aeruginosa QDIO-4 by microplate assay. The format is functional.
Data set [7] relates to Vibrio alginolyticus. The data set can be described thus: Antibacterial activity against Vibrio alginolyticus QDIO-5 by microplate assay. It is filed as functional.
The subject of data set [8] is Vibrio anguillarum. In words: Antibacterial activity against Vibrio anguillarum QDIO-6 by microplate assay. The format is functional.
Data set [9] deals with Vibrio harveyi. The data set can be described thus: Antibacterial activity against Vibrio harveyi QDIO-7 by microplate assay. It is filed as functional.
Data set [10] concerns Vibrio parahaemolyticus. In words: Antibacterial activity against Vibrio parahaemolyticus QDIO-8 by microplate assay. It is filed as functional.
Data set [11] relates to Alternaria brassicae. In words: Antifungal activity against Alternaria brassicae QDAU-1 by microplate assay. It is filed as functional. The gist of the method: (§1)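 Phytopathogenic fungal strains came from a research group at Qingdao Agricultural University and are kept at the Key Laboratory of Experimental Marine Biology, Institute of Oceanology, CAS. Tested by microplate assay with amphotericin B as the positive control.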

For data set [12], the system named is Colletotrichum gloeosporioides. The data set can be described thus: Antifungal activity against Colletotrichum gloeosporioides QDAU-2 by microplate assay. It is filed as functional. The essentials: as §1
In data set [13] the test system is Gaeumannomyces graminis. The data set can be described thus: Antifungal activity against Gaeumannomyces graminis QDAU-3 by microplate assay. It is filed as functional. The gist of the method:
as §1

Data set [14] in a line: Toxicity in brine shrimp. The format is organism-based. As to conditions: artemia salina, in vivo; read-out: LD50 (the source's name).

Molecules are shown by their SMILES. Converted amounts (≈) assume the structure as drawn. A value given as a limit tells only on which side of the number the result lay.

As a reminder, the MIC is the lowest concentration that inhibits growth of the organism. Consider `CC(C)CCC[C@](C)(O)c1ccc(C(=O)O)cc1O`, for which the MIC in [1] is over 32 µg/mL; in data set [2] it was 32 µg/mL (≈ 120 µM); in [3], over 32 µg/mL; in data set [4], 32 µg/mL (≈ 120 µM); in [5] it was over 32 µg/mL; in [6] it was over 32 µg/mL. Further, the MIC in [7] is over 32 µg/mL; in data set [8], 32 µg/mL (≈ 120 µM); in [9], 4 µg/mL (≈ 15 µM); in data set [10] it was 4 µg/mL (≈ 15 µM); in data set [11], over 32 µg/mL; in data set [12] it was 32 µg/mL (≈ 120 µM). Besides, in [13], 0.5 µg/mL (≈ 1.88 µM) was the least that counted as inhibitory (MIC). For the same compound, in [14], the LC50 is over 10 µg/mL.

For `CC(C)C(O)CC[C@](C)(O)c1ccc(C(=O)O)cc1O` (some centres undefined), the MIC in data set [1] is over 32 µg/mL; in data set [2], 32 µg/mL (≈ 113 µM); in data set [3], 32 µg/mL (≈ 113 µM); in [4] it was over 32 µg/mL; in [5] it was over 32 µg/mL; in data set [6], over 32 µg/mL. Besides, the MIC is over 32 µg/mL in data set [7]; over 32 µg/mL in data set [8]; 8 µg/mL (≈ 28.3 µM) in data set [9]; 32 µg/mL (≈ 113 µM) in data set [10]; over 32 µg/mL in data set [11]; over 32 µg/mL in [12]. In data set [13], this compound displayed an MIC of over 32 µg/mL. In data set [14], the LC50 was over 10 µg/mL.

As to `C=C(CCCC(C)C)c1ccc(C(=O)O)cc1O`, the minimal inhibitory concentration (MIC) in data set [1] is over 32 µg/mL; in [2] it was 32 µg/mL (≈ 129 µM); in [3] it was over 32 µg/mL; in data set [4], over 32 µg/mL; in data set [5], over 32 µg/mL; in [6] it was over 32 µg/mL. In addition, the MIC in data set [7] is over 32 µg/mL; in data set [8], over 32 µg/mL; in [9], 4 µg/mL (≈ 16.1 µM); in [10], 32 µg/mL (≈ 129 µM); in [11] it was over 32 µg/mL; in data set [12], over 32 µg/mL. The MIC in data set [13] worked out at 0.5 µg/mL (≈ 2.01 µM). In addition, the LC50 in [14] was over 10 µg/mL.

With `C/C(=C\CCC(C)C)c1ccc(Cc2c(C)cc(Oc3cc(C)cc(O)c3)cc2O)cc1O`, the MIC in data set [1] was 32 µg/mL (≈ 71.7 µM); in [2], over 32 µg/mL; in [3], over 32 µg/mL; in data set [4], over 32 µg/mL; in [5], 8 µg/mL (≈ 17.9 µM); in [6] it was 4 µg/mL (≈ 8.96 µM). In addition, the MIC in [7] is 8 µg/mL (≈ 17.9 µM); in data set [8], 32 µg/mL (≈ 71.7 µM); in data set [9] it was over 32 µg/mL; in data set [10], 32 µg/mL (≈ 71.7 µM); in [11] it was 32 µg/mL (≈ 71.7 µM); in [12], 32 µg/mL (≈ 71.7 µM). For the same compound, in data set [13], the lowest concentration to inhibit growth (MIC) was 32 µg/mL (≈ 71.7 µM). The LC50 in data set [14] is over 10 µg/mL.

`CC(C)CCC[C@](C)(O)c1ccc(COC(=O)c2ccc([C@@](C)(O)CCCC(C)C)c(O)c2)cc1O`: the MIC in [1] is over 32 µg/mL; in data set [2], over 32 µg/mL; in [3], over 32 µg/mL; in data set [4] it was 8 µg/mL (≈ 16 µM); in data set [5], over 32 µg/mL; in data set [6], over 32 µg/mL. Besides, the MIC in [7] was over 32 µg/mL; in [8], over 32 µg/mL; in [9], over 32 µg/mL; in [10], 32 µg/mL (≈ 63.9 µM); in [11], 32 µg/mL (≈ 63.9 µM); in data set [12], over 32 µg/mL. In [13], this compound showed a minimum inhibitory concentration (MIC) of over 32 µg/mL. Also, in data set [14], the LC50 is over 10 µg/mL.

In the case of `Cc1cc(O)cc(Oc2cc(C)cc(OCc3ccc([C@@](C)(O)CCCC(C)C)c(O)c3)c2)c1`, the MIC in data set [1] is over 32 µg/mL; in [2], over 32 µg/mL; in data set [3], over 32 µg/mL; in data set [4], over 32 µg/mL; in [5], 1 µg/mL (≈ 2.15 µM); in [6] it was 32 µg/mL (≈ 68.9 µM). Moreover, the MIC in data set [7] was 2 µg/mL (≈ 4.3 µM); in data set [8] it was over 32 µg/mL; in data set [9], over 32 µg/mL; in [10], over 32 µg/mL; in [11], 0.5 µg/mL (≈ 1.08 µM); in data set [12], over 32 µg/mL. This compound also had an MIC in [13] of 32 µg/mL (≈ 68.9 µM). The LC50 in data set [14] was over 10 µg/mL.

On to `C=C(C)CCC[C@](C)(O)c1ccc(C(=O)O)cc1O` [11-DEHYDROSYDONIC ACID], for which the MIC was over 32 µg/mL in [1]; 32 µg/mL (≈ 121 µM) in data set [2]; over 32 µg/mL in [3]; over 32 µg/mL in data set [4]; 32 µg/mL (≈ 121 µM) in [5]; over 32 µg/mL in data set [6]. In addition, the MIC in [7] is over 32 µg/mL; in data set [8], over 32 µg/mL; in data set [9] it was 4 µg/mL (≈ 15.1 µM); in data set [10], 32 µg/mL (≈ 121 µM); in data set [11] it was over 32 µg/mL; in [12], 32 µg/mL (≈ 121 µM). In [13], this compound yielded an MIC of over 32 µg/mL. Further, the LC50 in data set [14] was over 10 µg/mL.

In the case of `Cc1ccc([C@@]2(C)CCC(=O)O2)c(O)c1`, the MIC is 32 µg/mL (≈ 155 µM) in [1]; 32 µg/mL (≈ 155 µM) in data set [2]; over 32 µg/mL in data set [3]; over 32 µg/mL in data set [4]; over 32 µg/mL in [5]; over 32 µg/mL in data set [6]. Moreover, the MIC in [7] is over 32 µg/mL; in data set [8], over 32 µg/mL; in [9], 4 µg/mL (≈ 19.4 µM); in [10], over 32 µg/mL; in [11] it was over 32 µg/mL; in [12], 32 µg/mL (≈ 155 µM). This compound also came in with an MIC in data set [13] of 32 µg/mL (≈ 155 µM). Further, the LC50 in data set [14] is over 10 µg/mL.

On to `CC(C)(O)CCC[C@](C)(O)c1ccc(C(=O)O)cc1O`, for which the MIC in data set [1] was 32 µg/mL (≈ 113 µM); in [2], over 32 µg/mL; in data set [3] it was 32 µg/mL (≈ 113 µM); in [4], over 32 µg/mL; in data set [5] it was over 32 µg/mL; in data set [6], over 32 µg/mL. The MIC was over 32 µg/mL in [7]; 32 µg/mL (≈ 113 µM) in [8]; over 32 µg/mL in data set [9]; 32 µg/mL (≈ 113 µM) in [10]; over 32 µg/mL in data set [11]; over 32 µg/mL in data set [12]. The same compound showed an MIC in data set [13] of over 32 µg/mL. Besides, the LC50 in [14] is over 10 µg/mL.

As for `C[C@@H]1[C@H](O)[C@@H](C)/C=C/C=C/C=C/C=C/C=C/C=C/C=C/[C@H](O[C@@H]2O[C@H](C)[C@@H](O)[C@H](N)[C@@H]2O)C[C@@H]2O[C@](O)(C[C@@H](O)C[C@@H](O)[C@H](O)CC[C@@H](O)C[C@@H](O)CC(=O)O[C@H]1C)C[C@H](O)[C@H]2C(=O)O` [AMPHOTERICIN B], the figures for the MIC in data set [11], in data set [12] and in [13] were 32 µg/mL (≈ 34.6 µM), 32 µg/mL (≈ 34.6 µM) and 64 µg/mL (≈ 69.3 µM), respectively.

For the compound `O=C(N[C@H](CO)[C@H](O)c1ccc([N+](=O)[O-])cc1)C(Cl)Cl` [CHLORAMPHENICOL], the MIC in data set [1] came to 4 µg/mL (≈ 12.4 µM); in data set [2], 0.5 µg/mL (≈ 1.55 µM); in data set [3] it was 4 µg/mL (≈ 12.4 µM); in [4], 8 µg/mL (≈ 24.8 µM); in data set [5] it was 8 µg/mL (≈ 24.8 µM); in data set [6], 8 µg/mL (≈ 24.8 µM). For the same compound, the MIC in [7] was determined as 0.5 µg/mL (≈ 1.55 µM); in data set [8], 0.5 µg/mL (≈ 1.55 µM); in [9], 4 µg/mL (≈ 12.4 µM); in data set [10], 0.5 µg/mL (≈ 1.55 µM).

The values above are taken from ChEMBL document CHEMBL3576803, “Antimicrobial Phenolic Bisabolanes and Related Derivatives from Penicillium aculeatum SD-321, a Deep Sea Sediment-Derived Fungus” (J Nat Prod, 2015).
